Source: ChEMBL document CHEMBL1157612, “Synthesis and biological activities of 2-amino-1-arylidenamino imidazoles as orally active anticancer agents” (J Med Chem, 2010)
Calls of active or inactive are those of the source. The calls are words filed in the database; no cut-off is given here.

Columns and labels:
NUGC-3 [1] = experiment: Anticancer activity against human NUGC3 cells after 72 hrs by MTS/PMS assay; type: functional, cell-based; conditions: NUGC-3, 72 h
Summary of the method: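 NUGC-3 gastric cancer cells seeded 4500/well, grown 24 h at 37 °C, 5% CO2, then exposed 72 h to a concentration series, duplicate wells per concentration, final DMSO ≤0.3%. Controls were actinomycin D 10 nM and 0.3% DMSO vehicle. Viability read colorimetrically by MTS/PMS. IC50 is the concentration giving 50% growth inhibition, reported as mean of triplicate wells from at least three experiments.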

P388 [2] = experiment: Anticancer activity against mouse P388 cells xenografted in DBA/2J mouse assessed as increase in mouse life span at 200 mg/kg, po administered daily for 9 consecutive days; type: functional
Summary of the method: (§1)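 Female DBA/2J mice, 5 weeks old, each given 1 × 10^6 P388 cells iv. Oral dosing by gavage (0.1 mL) started one day after inoculation. Compound was dissolved in DMSO and diluted in 0.5% carboxymethyl cellulose (final DMSO <0.5%). Groups of 7–8 mice; vehicle-only controls. Survival checked twice daily. Result is percentage increase in median survival time relative to the control group.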

MKN-45 [3] = experiment: Ex vivo antiproliferative activity against human MKN45 cells xenografted in nude mouse assessed as drug concentration reducing 50% of BrdU labeling index after 96 hrs by immunostaining; type: functional, cell-based; conditions: MKN-45, 96 h
Summary of the method: (§2)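 MKN-45 or SW-480 cells (1 × 10^6) grown subcutaneously in nude mice to ~1 cm3; tumors cut into 1–2 mm pieces and histocultured on gelatin gels in MEM/DMEM with 10% FBS at 37 °C. After 3 days, exposed 96 h to 0.0001–10 μg/mL, then 40 μM BrdU for 48 h. Fixed, paraffin-sectioned, BrdU-immunostained with hematoxylin counterstain. Labeling index = BrdU-positive/total tumor cells; IC50 taken as concentration halving LI.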

MKN-45 [4] = experiment: Ex vivo antiproliferative activity against human MKN45 cells xenografted in nude mouse assessed as BrdU incorporation into DNA at 10 ug/mL after 96 hrs by immunostaining; type: functional, cell-based; summary of the method: as §2
SW480 [5] = experiment: Ex vivo antiproliferative activity against human SW480 cells xenografted in nude mouse assessed as BrdU incorporation into DNA at 10 ug/mL after 96 hrs by immunostaining; type: functional, cell-based; summary of the method: as §2
MKN-45 [6] = experiment: Ex vivo apoptotic activity in human MKN45 cells xenografted in nude mouse assessed as DNA fragmentation at 10 ug/mL after 96 hrs by immunostaining; type: functional, cell-based
Bos taurus [7] = species: Bos taurus; experiment: Displacement of [3H]colchicine from bovine brain tubulin at 25 uM after 1 hr by scintillation counting
[8] = Inhibition of bovine brain tubulin polymerization by turbidity assay; design: species or system Bos taurus
Bos taurus [9] = species: Bos taurus; experiment: Displacement of [3H]colchicine from bovine brain tubulin after 1 hr by scintillation counting
NUGC-3 [10] = experiment: Induction of apoptosis in human NUGC3 cells assessed as DNA fragmentation at 100 nM by ethidium bromide staining-based agarose gel electrophoresis; type: functional, cell-based
NUGC-3 [11] = experiment: Induction of apoptosis in human NUGC3 cells assessed as DNA fragmentation at 1 uM after 16 hrs by Hoechst 33258 staining-based confocal laser-scanning microscopy; type: functional, cell-based
Summary of the method: (§3)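 NUGC-3 cells exposed to 1 μM for 16 h, then fixed in 4% formaldehyde 10 min and blocked with BSA. Stained with monoclonal anti-β-tubulin (1:200, 4 °C overnight) followed by FITC anti-mouse IgG (1:300, 1 h), and for DNA with Hoechst 33258 (1 μg/mL in 0.1% Triton X-100, 5 min). Imaged by confocal laser-scanning microscopy. DMSO vehicle control included.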

MKN-45 [12] = experiment: Ex vivo antiproliferative activity against human MKN45 cells xenografted in nude mouse assessed as BrdU incorporation into DNA after 96 hrs by immunostaining; type: functional, cell-based; summary of the method: as §2
P388 [13] = experiment: Anticancer activity against mouse P388 cells xenografted in iv dosed DBA/2J mouse assessed as increase in mouse life span administered daily for 4 consecutive; type: functional, organism-based
Summary of the method: (§4)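 Female DBA/2J mice, 5 weeks old, inoculated iv with 1 × 10^6 P388 cells each; dosing began one day later, 7–8 mice per group. Compound in DMSO diluted into 0.5% carboxymethyl cellulose (final DMSO <0.5%). Regimens: iv 2.5 or 7.5 (mg/kg)/day for 4 days; po gavage (0.1 mL) 25–200 (mg/kg)/day for 9 days. Vehicle-only controls. Survival checked twice daily; increase in life span computed from median survival time normalized to controls.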

P388 [14] = experiment: Anticancer activity against mouse P388 cells xenografted in DBA/2J mouse assessed as increase in mouse life span at 100 mg/kg, po administered daily for 9 consecutive days; type: functional; summary of the method: as §1
P388 [15] = experiment: Anticancer activity against mouse P388 cells xenografted in DBA/2J mouse assessed as increase in mouse life span at 25 mg/kg, po administered daily for 9 consecutive days; type: functional; summary of the method: as §1
P388 [16] = experiment: Anticancer activity against mouse P388 cells xenografted in DBA/2J mouse assessed as increase in mouse life span at 2.5 mg/kg, iv administered daily for 4 consecutive days; type: functional
Summary of the method: (§5)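 Female DBA/2J mice, 5 weeks old, each inoculated iv with 1 × 10^6 P388 cells (grown in RPMI 1640 with nonessential amino acids, 50 μM 2-mercaptoethanol, 10% FBS). Compound was given iv starting one day after inoculation. Groups of 7–8 mice plus vehicle controls, monitored twice daily. Percentage increase in life span calculated from median survival time, normalised to controls.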

SW480 [17] = experiment: Ex vivo antiproliferative activity against human SW480 cells xenografted in nude mouse assessed as BrdU incorporation into DNA after 96 hrs by immunostaining; type: functional, cell-based; summary of the method: as §2
NUGC-3 [18] = experiment: Induction of microtubule arrangement aberration in human NUGC3 cells assessed as appearance of tubulin at 1 uM after 16 hrs FITC analysis; type: functional, cell-based; summary of the method: as §3
P388 [19] = experiment: Anticancer activity against mouse P388 cells xenografted in DBA/2J mouse assessed as increase in mouse life span at 7.5 mg/kg, iv administered daily for 4 consecutive days; type: functional; summary of the method: as §5
Mus musculus [20] = experiment: Toxicity in DBA/2J mouse xenografted with mouse P388 cells assessed as body weight loss at 2.5 to 7.5 mg/kg, iv administered daily for 4 consecutive days; type: organism-based; design: dose 2.5-7.5 mg/kg, route intravenous; conditions: in vivo
P388 [21] = experiment: Anticancer activity against mouse P388 cells xenografted in po dosed DBA/2J mouse assessed as increase in mouse life span administered daily for 9 consecutive days; type: functional, organism-based; summary of the method: as §4
Mus musculus [22] = experiment: Toxicity in DBA/2J mouse xenografted with mouse P388 cells assessed as body weight loss at 25 to 200 mg/kg, po administered daily for 9 consecutive days; type: organism-based; design: dose 25-200 mg/kg, route oral; conditions: in vivo

Compound: Nc1nc(-c2ccccc2)cn1/N=C/c1ccc(C(F)(F)F)cc1
- IC50 (NUGC-3 [1]): 5.77 µM

Compound: Nc1nc(-c2ccccc2)cn1/N=C/c1ccc(Cl)c(Cl)c1
- IC50 (NUGC-3 [1]): 0.74 µM

Compound: Nc1nc(-c2ccc(-c3ccccc3)cc2)cn1/N=C/c1ccc(Cl)cc1
- IC50 (NUGC-3 [1]): > 10 µM

Compound: Nc1nc(-c2ccccc2)cn1/N=C/c1ccc(Br)cc1
- IC50 (NUGC-3 [1]): 0.58 µM

Compound: Nc1nc(-c2ccccc2)cn1/N=C/c1ccccc1Cl
- IC50 (NUGC-3 [1]): 3.97 µM

Compound: COc1cc2c(c(OC)c1OC)-c1ccc(OC)c(=O)cc1[C@@H](NC(C)=O)CC2 [COLCHICINE]
- IC50 (NUGC-3 [1]): 0.01 µM

Compound: Nc1nc(-c2ccccc2)cn1/N=C/c1cccc(Cl)c1Cl
- IC50 (NUGC-3 [1]): 5.12 µM

Compound: COc1ccccc1-c1cn(/N=C/c2ccc(Cl)cc2)c(N)n1
- IC50 (NUGC-3 [1]): 5.2 µM

Compound: Nc1nc(-c2ccccn2)cn1/N=C/c1ccc(Cl)cc1
- IC50 (NUGC-3 [1]): 0.31 µM

Compound: Nc1nc(-c2cccnc2)cn1/N=C/c1ccc(F)cc1
- IC50 (NUGC-3 [1]): 0.06 µM

Compound: Nc1nc(-c2ccsc2)cn1/N=C/c1ccc(Cl)cc1
- IC50 (NUGC-3 [1]): 0.05 µM

Compound: Nc1nc(-c2ccccc2)cn1/N=C/c1ccccc1
- IC50 (NUGC-3 [1]): 0.84 µM

Compound: Cc1ccsc1/C=N/n1cc(-c2ccccc2)nc1N
- IC50 (NUGC-3 [1]): 0.91 µM

Compound: Nc1nc(-c2ccccc2)cn1/N=C/c1ccc(F)cc1
- Activity (P388 [2]): 110%
- IC50 (MKN-45 [3]): 34 µM
- Activity (MKN-45 [4]): Active
- Activity (SW480 [5]): Active
- IC50 (NUGC-3 [1]): 0.05 µM
- Activity (MKN-45 [6]): Active

Compound: Nc1nc(-c2cccs2)cn1/N=C/c1ccc(Cl)cc1
- IC50 (NUGC-3 [1]): 0.08 µM

Compound: Nc1nc(-c2cccnc2)cn1/N=C/c1ccc(Cl)cc1
- Activity (Bos taurus [7]): Active
- IC50 [8]: 0.27 µM
- Activity (Bos taurus [9]): Dose-dependent effect
- Activity (NUGC-3 [10]): Active
- IC50 (NUGC-3 [1]): 0.23 µM

Compound: Nc1nc(-c2ccccc2)cn1/N=C/c1ccc(Cl)cc1
- Activity (NUGC-3 [11]): Active
- Activity (P388 [2]): 114%
- IC50 (MKN-45 [3]): 13 µM
- Activity (MKN-45 [12]): Dose-dependent effect
- Activity (Bos taurus [7]): Active
- Activity (P388 [13]): Dose-dependent effect
- IC50 [8]: 2.65 µM
- Activity (P388 [14]): 71%
- Activity (P388 [15]): 14%
- Activity (P388 [16]): 17%
- Activity (SW480 [17]): Dose-dependent effect
- Activity (Bos taurus [9]): Dose-dependent effect
- Activity (NUGC-3 [18]): Active
- Activity (NUGC-3 [10]): Active
- Activity (P388 [19]): 100%
- Activity (Mus musculus [20]): Non-toxic
- IC50 (NUGC-3 [1]): 0.06 µM
- Activity (P388 [21]): Dose-dependent effect
- Activity (Mus musculus [22]): Non-toxic

Compound: Nc1nc(-c2ccc(Cl)s2)cn1/N=C/c1ccc(Cl)cc1
- IC50 (NUGC-3 [1]): 3.28 µM

Compound: Nc1nc(-c2nccs2)cn1/N=C/c1ccc(Cl)cc1
- IC50 (NUGC-3 [1]): 0.51 µM

Compound: Nc1nc(-c2ccccc2)c(-c2ccccc2)n1/N=C/c1ccc(Cl)cc1
- IC50 (NUGC-3 [1]): > 10 µM

Compound: Nc1nc(-c2ccccc2)cn1/N=C/c1ccnc2ccccc12
- IC50 (NUGC-3 [1]): > 10 µM
